Data reported in ChEMBL document CHEMBL3525971 (Drug Metab Dispos, 2011).

Experiments:
[1] = Terminal half life in castrated pig plasma withdrawn from portal vein at 0.8 mg/kg administered as intrajejunal dose 20 mins after ketoconazole administration by UPLC-tandem mass spectrometry; assay type: ADME, organism-based, Sus scrofa; parameters: dose 0.8 mg/kg; conditions: male, read-out: beta t1/2 (converted)
Outline: (§1)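 Portal, hepatic and femoral vein plasma sampled over 6 h and assayed by UPLC-MS/MS. Tmax read directly from the profiles. Terminal t1/2 calculated as ln2/λz by non- or compartmental analysis; values below LLOQ after Cmax excluded.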

[2] = AUC (0 to 6 hrs) in castrated pig plasma withdrawn from portal vein at 0.8 mg/kg administered as intrajejunal dose by UPLC-tandem mass spectrometry; assay type: ADME, organism-based, Sus scrofa; parameters: time < 6 hr, dose 0.8 mg/kg; conditions: male
Outline: (§2)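 Where ketoconazole was co-dosed, it was given at 10 mg/kg at the same jejunal site 20 min before. Plasma protein-precipitated with acetonitrile and analysed by UPLC-MS/MS (finasteride-d9). AUC0-6h, Cmax and t1/2 (ln2/λz) were derived by non- or compartmental analysis.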

[3] = Apparent biliary clearance in castrated pig at 0.2 mg/kg, iv by UPLC-tandem mass spectrometry; assay type: ADME, organism-based, Sus scrofa, Bile; parameters: dose 0.2 mg/kg, route intravenous; conditions: in vivo
[4] = Tmax in castrated pig plasma withdrawn from femoral vein at 0.8 mg/kg administered as intrajejunal dose 20 mins after ketoconazole administration by UPLC-tandem mass spectrometry; assay type: ADME, organism-based, Sus scrofa; parameters: dose 0.8 mg/kg; conditions: male; outline: as §1
[5] = Cmax in castrated pig plasma withdrawn from hepatic vein at 0.8 mg/kg administered as intrajejunal dose by UPLC-tandem mass spectrometry; assay type: ADME, organism-based, Sus scrofa; parameters: dose 0.8 mg/kg; conditions: male; outline: as §2
[6] = Total plasma clearance in human; assay type: ADME, organism-based
[7] = Drug excretion in castrated pig urine assessed as unchanged drug level at 0.2 mg/kg, iv measured during 6 hrs sampling by UPLC-tandem mass spectrometry; assay type: ADME, organism-based, Sus scrofa; parameters: dose 0.2 mg/kg, route intravenous; conditions: in vivo
[8] = Apparent half-life of the terminal disposition phase in castrated pig plasma withdrawn from hepatic vein at 0.2 mg/kg, iv by UPLC-tandem mass spectrometry; assay type: ADME, organism-based, Sus scrofa; parameters: dose 0.2 mg/kg, route intravenous; conditions: male, read-out: t1/2 lambda z (converted); outline: as §2
[9] = AUC (0 to 6 hrs) in castrated pig plasma withdrawn from hepatic vein at 0.8 mg/kg administered as intrajejunal dose by UPLC-tandem mass spectrometry; assay type: ADME, organism-based, Sus scrofa; parameters: time < 6 hr, dose 0.8 mg/kg; conditions: male; outline: as §2

In the case of `CC(C)(C)NC(=O)[C@H]1CC[C@H]2[C@@H]3CC[C@H]4NC(=O)C=C[C@]4(C)[C@H]3CC[C@]12C` [FINASTERIDE], the half-life [1] is reported as 3.9 h, the AUC(0-t) at 6 h [2] is reported as 2.9 µM·h and the “CL(app)” value [3] is reported as 0.014 mL/min/kg. For the same molecule, the Tmax [4] was 1.5 h, the Cmax [5] was 1000 nM and the clearance [6] was 2.33 mL/min/kg. It also gave an Ae [7] of 0.02 µmol, a half-life [8] of 3.1 h and an AUC(0-t) at 6 h [9] of 1.6 µM·h.
